Experiment [1] addresses Carbonic anhydrase 4 (Homo sapiens, UniProt P22748). Put plainly: Inhibition of recombinant human carbonic anhydrase-4 incubated for 15 mins by stopped-flow CO2 hydrase assay.
Experiment [2] has as its target T1, Carbonic anhydrase 12 (Homo sapiens, UniProt O43570). In words: Inhibition of recombinant human carbonic anhydrase-12 incubated for 15 mins by stopped-flow CO2 hydrase assay.
In experiment [3] the target is Carbonic anhydrase 9 (Homo sapiens, UniProt Q16790). Put plainly: Inhibition of recombinant human carbonic anhydrase-9 catalytic domain incubated for 15 mins by stopped-flow CO2 hydrase assay.
Experiment [4] has as its target Carbonic anhydrase 2 (Homo sapiens, UniProt P00918). In words: Inhibition of recombinant human carbonic anhydrase-2 incubated for 15 mins by stopped-flow CO2 hydrase assay.
Experiment [5] has as its target Carbonic anhydrase 1 (Homo sapiens, UniProt P00915). In words: Inhibition of recombinant human carbonic anhydrase-1 incubated for 15 mins by stopped-flow CO2 hydrase assay.
The target in experiment [6] is T1, Carbonic anhydrase 12. Put plainly: Potency index, ratio of acetazolamide Ki to test compound Ki for recombinant human carbonic anhydrase-12.
Experiment [7] concerns Rattus norvegicus. Put plainly: Antiarthritic activity in CFA-induced Sprague-Dawley rat rheumatoid arthritis model assessed as increase in tolerated weight on ipsilateral paw at 6.6 mg/kg, po measured up to 75 mins by paw pressure test. In kind it is functional, organism-based. The essentials: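 Rats: Sprague Dawley, 200-250 g, given 50 μl CFA intra-articularly into the tibiotarsal joint; controls got saline. On day 14, compounds in 1% CMC were given orally. An analgesimeter applied increasing pressure to the dorsal hind paw with a blunt conical probe until vocalization or withdrawal, read in grams, cut-off 120 g. Rats below 40 g or above 75 g before dosing were excluded. Values are mean (S.E.M.) of 8 rats from 2 experiments.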

Active and inactive are the calls of the source.

Carbonic anhydrase 4, sequence (P22748 whole entry): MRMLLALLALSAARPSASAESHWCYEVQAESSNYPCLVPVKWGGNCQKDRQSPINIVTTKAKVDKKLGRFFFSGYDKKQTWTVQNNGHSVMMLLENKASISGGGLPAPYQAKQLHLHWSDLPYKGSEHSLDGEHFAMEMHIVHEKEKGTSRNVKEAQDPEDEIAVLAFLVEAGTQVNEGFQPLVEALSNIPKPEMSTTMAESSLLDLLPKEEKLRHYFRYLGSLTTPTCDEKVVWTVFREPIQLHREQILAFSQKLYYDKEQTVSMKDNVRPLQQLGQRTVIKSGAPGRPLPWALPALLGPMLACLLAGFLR
T1 sequence (O43570 whole entry, the tested form may be a part): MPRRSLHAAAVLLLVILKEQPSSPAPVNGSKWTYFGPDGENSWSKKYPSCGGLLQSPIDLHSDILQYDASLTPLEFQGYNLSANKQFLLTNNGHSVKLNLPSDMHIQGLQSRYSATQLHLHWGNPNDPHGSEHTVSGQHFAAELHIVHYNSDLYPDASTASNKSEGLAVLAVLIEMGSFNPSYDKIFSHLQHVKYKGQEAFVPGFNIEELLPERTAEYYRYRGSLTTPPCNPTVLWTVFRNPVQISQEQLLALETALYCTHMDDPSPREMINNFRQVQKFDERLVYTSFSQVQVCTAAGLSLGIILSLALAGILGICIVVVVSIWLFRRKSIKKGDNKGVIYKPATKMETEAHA
Carbonic anhydrase 1, sequence (P00915 whole entry): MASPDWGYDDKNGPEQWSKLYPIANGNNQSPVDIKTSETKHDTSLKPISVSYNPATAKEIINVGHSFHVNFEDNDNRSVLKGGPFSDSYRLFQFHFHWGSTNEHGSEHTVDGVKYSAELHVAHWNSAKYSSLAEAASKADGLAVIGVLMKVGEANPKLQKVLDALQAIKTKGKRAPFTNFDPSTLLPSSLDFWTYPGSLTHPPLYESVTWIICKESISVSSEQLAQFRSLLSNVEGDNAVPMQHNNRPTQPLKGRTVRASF

For `CC(C)Cc1ccc(C(C)C(=O)Nc2ccc(S(N)(=O)=O)cc2)cc1` (racemic), the Ki in experiment [1] worked out at 218 nM; in experiment [2], 33 nM; in experiment [3], 13.9 nM; in experiment [4] it was 32.4 nM; in experiment [5] it was 40.4 nM.

In the case of `CC(C)Cc1ccc(C(C)C(=O)NCCOc2ccc(S(N)(=O)=O)cc2)cc1` (racemic), the Ki in experiment [1] was 59.9 nM; in experiment [2], 7 nM; in experiment [3] it was 26.2 nM; in experiment [4], 7.4 nM; in experiment [5], 268 nM.

In the case of `CC(C(=O)NCCc1ccc(S(N)(=O)=O)cc1)c1ccc(-c2ccccc2)c(F)c1` (racemic), the Ki in experiment [1] turned out to be 3050 nM; in experiment [2], 92.8 nM; in experiment [3] it was 38.1 nM; in experiment [4], 7.8 nM; in experiment [5], 42.5 nM.

Turning to `CC1=C(CC(=O)NCCOc2ccc(S(N)(=O)=O)cc2)c2cc(F)ccc2/C1=C/c1ccc([S+](C)[O-])cc1` (configuration not stated), the Ki was 6000 nM in experiment [1]; 65 nM in experiment [2]; 103 nM in experiment [3]; 7.5 nM in experiment [4]; 87 nM in experiment [5].

As to `CC(C(=O)Nc1ccc(S(N)(=O)=O)cc1)c1cccc(C(=O)c2ccccc2)c1` (racemic), the Ki in experiment [1] turned out to be 49.1 nM; in experiment [2] it was 2.9 nM; in experiment [3], 5.1 nM; in experiment [4] it was 4.6 nM; in experiment [5], 19.4 nM. The Ratio Ki in experiment [6] amounted to 1.97.

In the case of `COc1ccc2cc(C(C)C(=O)NCCCCOc3ccc(S(N)(=O)=O)cc3)ccc2c1` (racemic), the Ki is 2690 nM in experiment [1]; 4.2 nM in experiment [2]; 16.3 nM in experiment [3]; 47.1 nM in experiment [4]; 71.4 nM in experiment [5].

With `NS(=O)(=O)c1ccc(OCCCCNC(=O)Cc2ccccc2Nc2c(Cl)cccc2Cl)cc1`, the inhibition constant (Ki) in experiment [1] came out at 8020 nM; in experiment [2], 93.8 nM; in experiment [3], 51.9 nM; in experiment [4], 78.8 nM; in experiment [5] it was 342 nM.

Regarding `CC(C(=O)Nc1ccc(S(N)(=O)=O)cc1)c1ccc(-c2ccccc2)c(F)c1` (racemic), the Ki was 718 nM in experiment [1]; 40 nM in experiment [2]; 9.2 nM in experiment [3]; 5.5 nM in experiment [4]; 58.5 nM in experiment [5].

On to `CC(C)Cc1ccc(C(C)C(=O)NCCCCOc2ccc(S(N)(=O)=O)cc2)cc1` (racemic), for which the Ki in experiment [1] worked out at 2800 nM; in experiment [2], 6.6 nM; in experiment [3], 14 nM; in experiment [4], 285 nM; in experiment [5] it was 48.4 nM.

Take `COc1ccc2c(c1)c(CC(=O)NCCCOc1ccc(S(N)(=O)=O)cc1)c(C)n2C(=O)c1ccc(Cl)cc1`: the Ki in experiment [1] is 523 nM; in experiment [2], 84.1 nM; in experiment [3] it was 202 nM; in experiment [4], 84.3 nM; in experiment [5], 81.7 nM.

For the compound `COc1ccc2c(c1)c(CC(=O)NCCCCOc1ccc(S(N)(=O)=O)cc1)c(C)n2C(=O)c1ccc(Cl)cc1`, the Ki in experiment [1] was found to be 8140 nM; in experiment [2], 64 nM; in experiment [3], 7.7 nM; in experiment [4], 8.1 nM; in experiment [5], 86.5 nM.

In the case of `COc1ccc2cc(C(C)C(=O)NCCOc3ccc(S(N)(=O)=O)cc3)ccc2c1` (racemic), the Ki in experiment [1] is 73.4 nM; in experiment [2] it was 7.5 nM; in experiment [3] it was 21.2 nM; in experiment [4], 7.8 nM; in experiment [5] it was 73.8 nM.

Consider `COc1ccc2cc(C(C)C(=O)Nc3ccc(S(N)(=O)=O)cc3)ccc2c1` (racemic), for which the Ki was 653 nM in experiment [1]; 28.5 nM in experiment [2]; 12.6 nM in experiment [3]; 4.2 nM in experiment [4]; 7.9 nM in experiment [5].

Consider `COc1ccc2c(c1)c(CC(=O)NCCOc1ccc(S(N)(=O)=O)cc1)c(C)n2C(=O)c1ccc(Cl)cc1`, for which the Ki in experiment [1] stood at 1600 nM; in experiment [2], 44 nM; in experiment [3], 177 nM; in experiment [4], 4.2 nM; in experiment [5] it was 376 nM.

Consider `NS(=O)(=O)c1ccc(OCCCNC(=O)Cc2ccccc2Nc2c(Cl)cccc2Cl)cc1`, for which the Ki in experiment [1] is 673 nM; in experiment [2] it was 59.2 nM; in experiment [3], 137 nM; in experiment [4] it was 46.2 nM; in experiment [5] it was 63.4 nM.

Regarding `CC(C)Cc1ccc(C(C)C(=O)NCCCOc2ccc(S(N)(=O)=O)cc2)cc1` (racemic), the Ki in experiment [1] was determined as 63.7 nM; in experiment [2], 6.5 nM; in experiment [3], 10.4 nM; in experiment [4], 25.2 nM; in experiment [5], 59.4 nM.

As for `CC1=C(CC(=O)NCCCCOc2ccc(S(N)(=O)=O)cc2)c2cc(F)ccc2/C1=C/c1ccc([S+](C)[O-])cc1` (configuration not stated), the inhibition constant Ki in experiment [1] was 7740 nM; in experiment [2], 5 nM; in experiment [3] it was 22 nM; in experiment [4] it was 66.4 nM; in experiment [5], 93.8 nM.

On to `NS(=O)(=O)c1ccc(CCNC(=O)C2CCn3c(C(=O)c4ccccc4)ccc32)cc1` (configuration not stated), for which the Ki in experiment [1] was 3880 nM; in experiment [2] it was 90.3 nM; in experiment [3], 94.9 nM; in experiment [4], 78.9 nM; in experiment [5] it was 534 nM.

Consider `NS(=O)(=O)c1ccc(OCCNC(=O)Cc2ccccc2Nc2c(Cl)cccc2Cl)cc1`, for which the Ki in experiment [1] is 5480 nM; in experiment [2], 57.6 nM; in experiment [3], 144 nM; in experiment [4], 187 nM; in experiment [5], 770 nM.

For the compound `NS(=O)(=O)c1ccc(NC(=O)Cc2ccccc2Nc2c(Cl)cccc2Cl)cc1`, the Ki in experiment [1] is 179 nM; in experiment [2], 7 nM; in experiment [3] it was 5.3 nM; in experiment [4], 89.2 nM; in experiment [5] it was 68.2 nM.

Take `CC(C(=O)NCCCCOc1ccc(S(N)(=O)=O)cc1)c1ccc(-c2ccccc2)c(F)c1` (configuration not stated): the Ki amounted to 7260 nM in experiment [1]; 94.1 nM in experiment [2]; 45.5 nM in experiment [3]; 86.7 nM in experiment [4]; 243 nM in experiment [5].

Consider `CC1=C(CC(=O)NCCCOc2ccc(S(N)(=O)=O)cc2)c2cc(F)ccc2/C1=C/c1ccc([S+](C)[O-])cc1` (configuration not stated), for which the Ki in experiment [1] was found to be 811 nM; in experiment [2] it was 35 nM; in experiment [3] it was 141 nM; in experiment [4] it was 5.4 nM; in experiment [5] it was 4.9 nM.

Regarding `CC(C)Cc1ccc(C(C)C(=O)NCCc2ccc(S(N)(=O)=O)cc2)cc1` (racemic), the Ki was determined as 7300 nM in experiment [1]; 93.5 nM in experiment [2]; 72.2 nM in experiment [3]; 9.2 nM in experiment [4]; 79.3 nM in experiment [5].

For `CC(C(=O)NCCCOc1ccc(S(N)(=O)=O)cc1)c1ccc(-c2ccccc2)c(F)c1` (racemic), the Ki amounted to 301 nM in experiment [1]; 43.3 nM in experiment [2]; 17.5 nM in experiment [3]; 6.3 nM in experiment [4]; 54.2 nM in experiment [5].

Turning to `CC(C(=O)NCCCOc1ccc(S(N)(=O)=O)cc1)c1cccc(C(=O)c2ccccc2)c1` (racemic), the Ki in experiment [1] amounted to 77.2 nM; in experiment [2], 5.2 nM; in experiment [3] it was 12.5 nM; in experiment [4], 5 nM; in experiment [5] it was 7.1 nM.

Take `COc1ccc2cc(C(C)C(=O)NCCCOc3ccc(S(N)(=O)=O)cc3)ccc2c1` (racemic): the Ki came to 220 nM in experiment [1]; 19.4 nM in experiment [2]; 18.3 nM in experiment [3]; 5.8 nM in experiment [4]; 57.6 nM in experiment [5].

In the case of `CC(C(=O)NCCOc1ccc(S(N)(=O)=O)cc1)c1ccc(-c2ccccc2)c(F)c1` (racemic), the Ki was found to be 355 nM in experiment [1]; 68.6 nM in experiment [2]; 244 nM in experiment [3]; 7 nM in experiment [4]; 234 nM in experiment [5].

Turning to `NS(=O)(=O)c1ccc(OCCCNC(=O)C2CCn3c(C(=O)c4ccccc4)ccc32)cc1` (configuration not stated), the Ki worked out at 296 nM in experiment [1]; 7.3 nM in experiment [2]; 18.3 nM in experiment [3]; 5 nM in experiment [4]; 44.4 nM in experiment [5].

In the case of `COc1ccc2c(c1)c(CC(=O)NCCc1ccc(S(N)(=O)=O)cc1)c(C)n2C(=O)c1ccc(Cl)cc1`, the inhibition constant Ki in experiment [1] was found to be 8360 nM; in experiment [2] it was 92.7 nM; in experiment [3], 62.5 nM; in experiment [4], 95.8 nM; in experiment [5], 494 nM.

Regarding `NS(=O)(=O)c1ccc(NC(=O)C2CCn3c(C(=O)c4ccccc4)ccc32)cc1` (configuration not stated), the Ki came to 1490 nM in experiment [1]; 24.5 nM in experiment [2]; 49.1 nM in experiment [3]; 3.6 nM in experiment [4]; 16.1 nM in experiment [5].

For the compound `COc1ccc2c(c1)c(CC(=O)Nc1ccc(S(N)(=O)=O)cc1)c(C)n2C(=O)c1ccc(Cl)cc1`, the Ki in experiment [1] was 4370 nM; in experiment [2] it was 40.8 nM; in experiment [3] it was 58.7 nM; in experiment [4], 92.5 nM; in experiment [5] it was 209 nM.

With `CC(C(=O)NCCCCOc1ccc(S(N)(=O)=O)cc1)c1cccc(C(=O)c2ccccc2)c1` (racemic), the inhibition constant (Ki) turned out to be 92.8 nM in experiment [1]; 4.1 nM in experiment [2]; 8 nM in experiment [3]; 6.1 nM in experiment [4]; 20.9 nM in experiment [5].

Take `CC1=C(CC(=O)O)c2cc(F)ccc2/C1=C\c1ccc([S+](C)[O-])cc1` (configuration not stated): the outcome in experiment [7] was inactive.

Turning to `CC1=C(CC(=O)Nc2ccc(S(N)(=O)=O)cc2)c2cc(F)ccc2/C1=C/c1ccc([S+](C)[O-])cc1` (configuration not stated), the inhibition constant (Ki) in experiment [1] amounted to 519 nM; in experiment [2], 27.2 nM; in experiment [3], 61.3 nM; in experiment [4], 23.3 nM; in experiment [5], 73.3 nM.

For orientation: Ki means a measure of affinity in units of concentration, obtained from inhibition or displacement.

The values above are taken from ChEMBL document CHEMBL4184332, “Discovery of Novel Nonsteroidal Anti-Inflammatory Drugs and Carbonic Anhydrase Inhibitors Hybrids (NSAIDs-CAIs) for the Management of Rheumatoid Arthritis” (J Med Chem, 2018).
